Compounds with a hit are over-represented: about 3.9% of the library has one in this group of screens.
ANO1 activ – activators or potentiators of mouse TMEM16A chloride channel | 0.3% of 340,000 active | AID 623877 | Q8BHY3 | HEK293 TMEM16A/YFP-H148Q/I152L, iodide quench fluorescence; active compounds read low | B-score at 10 µM;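 active = fluorescence-ratio B-score plate-corrected deviation score at least 3 library SD below zero, with starting fluorescence score within 5 deviations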;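 note: channel opened by trigger with iodide after compound preincubation; score built on the fluorescence ratio of max minus min over baseline; more negative score means more quench and so TMEM16A activation or potentiation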
CRFBP-R2 agonist – agonists of human CRF-binding protein/CRF-R2 receptor complex; 0.46% of 350,000 active; activation, % at 13.2 µM; HEK293 CRF-R2/CRF-BP, calcium dye fluorescence (FLIPR); percent of saturating CRF peptide response; AID 588473;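 active = activation of at least 50%, plus an integration ratio under a set limit after plate pattern correction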;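 note: plate controls were neutral control wells without compound for no effect and CRF at EC100 for full effect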
TAAR1 antagonist – human TAAR1 antagonism. CHO RD-HGA16 TAAR1, Fluo-8 calcium fluorescence, antagonist. inhibition, % at 3 µM. 1.5% of 360,000 active. AID 624466;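 active = inhibition above a per-plate cutoff, the mean inhibition of test compounds on that plate plus 3 SD, cut at about 49% in these data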;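 note: 0% = DMSO plus EC80 beta-PEA response and 100% = DMSO alone without agonist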
Target sequence (Q96RJ0 whole entry, looked up): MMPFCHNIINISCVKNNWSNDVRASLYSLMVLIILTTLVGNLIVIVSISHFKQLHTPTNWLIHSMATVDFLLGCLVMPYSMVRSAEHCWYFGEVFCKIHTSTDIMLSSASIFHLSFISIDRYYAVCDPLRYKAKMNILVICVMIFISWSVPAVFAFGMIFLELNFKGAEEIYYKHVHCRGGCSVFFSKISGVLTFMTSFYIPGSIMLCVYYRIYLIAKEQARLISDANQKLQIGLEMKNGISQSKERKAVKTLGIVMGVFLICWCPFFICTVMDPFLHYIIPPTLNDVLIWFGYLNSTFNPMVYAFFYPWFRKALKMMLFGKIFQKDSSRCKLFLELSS
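Test system – hTAAR1-expressing CHO RD-HGA16 cells, Gα16-coupled · Also added – β-PEA at EC80 concentration, post-compound challenge · Compound – 3 µM, single point · Incubation – dye loading 75 min at 37 °C, then 30 min room temperature · Measured by – Fluo-8 intracellular calcium dye fluorescence, real-time kinetic reads · Benchmarks – vehicle and agonist controls · Replicates – singlicate, one well per test compound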
CRFBP-R2 block – blocks CRF-induced signaling of the CRF-BP/CRF-R2 complex. HEK293 CRF-R2/CRF-BP, CRF-induced calcium fluorescence. inhibition, % at 11.8 µM. 0.59% of 350,000 active. AID 588475;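 active = inhibition of the ligand-induced calcium signal above about 50% at the single tested concentration, limit read from the data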
TAAR1 ag – human TAAR1 agonism; Q96RJ0; 0.99% of 360,000 active; activation, % at 3 µM; CHO RD-HGA16 TAAR1, Fluo-8 calcium fluorescence; vehicle wells 0%, saturating PEA agonist 100%;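 active = activation above the mean activation of all test compounds in the run plus 3 SD, cut at about 38% in these data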
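test system = CHO RD-HGA16 cells carrying human TAAR1 plus Gα16 | schedule = 17-24 h seeding, 75 min 37 °C dye, 30 min RT | compound dosing = 3 µM single concentration | control set = DMSO and PEA EC100 | replicates = n 1 | signal = Fluo-8 fluorescence, 5 s baseline then 140 s kinetic read | measure = percent activation vs PEA EC100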
ANO1 block – blocks the mouse calcium-activated chloride channel TMEM16A | Q8BHY3 | HEK293 TMEM16A/YFP iodide influx fluorescence, ionomycin | normalized B-score (activity score, 25-100; higher = stronger inhibition) at 10 µM | 1.2% of 310,000 active;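 active = ratio plate-corrected score three or more library SD toward inhibition, starting fluorescence score within five deviations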;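 note: score derived from kinetic fluorescence span divided by baseline fluorescence per well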
TMEM16A reconf – TMEM16A (mouse) chloride channel inhibition, re-confirmation | 39% of 2,300 active | inhibition, % at 10 µM | HEK293 TMEM16A/YFP-H148Q, iodide quench fluorescence; ionomycin added to raise cell calcium | shares compounds with ANO1 block;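 active = mean duplicate percent inhibition, scaled so buffer wells are 0 and the reference blocker 100, over three buffer SD above buffer mean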
HEK293 Ca mobil – counter-screen for TMEM16A inhibitors: effect on calcium mobilization; shares compounds with ANO1 block; AID 652231; TMEM16A/YFP HEK293, Fluo4 calcium mobilization; calcium response (% of ionomycin), % at 10 µM; 2% of 2,300 active;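 active = duplicate-averaged calcium signal over 20% of the ionomycin maximum, relative to buffer baseline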;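 note: each well's signal is peak minus trough fluorescence divided by its pre-addition baseline; 0% = buffer wells and 100% = ionomycin wells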
YFP-HEK293 quench – counter-screen for TMEM16A inhibitors: effect in parental YFP-HEK293 cells; YFP ratio F(max-min)/F0 at 10 µM; 2,300 tested, under 10 active; shares compounds with ANO1 block; iodide YFP quench, ionomycin;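 active = yellow fluorescent protein signal ratio exceeding the buffer control mean by over 5 SD of those controls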;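 note: ratio is mean of duplicate wells from kinetic YFP trace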
ClC-1 rat inh – blocks the rat ClC-1 voltage-dependent chloride channel; shares compounds with ANO1 block; CHO ClC-1-YFP, iodide influx fluorescence quench; iodide control reads 0, buffer control 100; ratio percent, % at 10 µM; 2,300 tested, under 10 active; AID 652236;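 active = duplicate-mean ratio percent above the mean of iodide-only control wells, which defines zero, plus 5 of their SD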;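 note: higher percent means stronger block of ClC-1 iodide influx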
Numbers without * were called inactive; i = inactive; · = not tested or not shown.

SMILES | ANO1 activ | CRFBP-R2 agonist | TAAR1 antagonist | CRFBP-R2 block | TAAR1 ag | ANO1 block | TMEM16A reconf | HEK293 Ca mobil | YFP-HEK293 quench | ClC-1 rat inh
CN1CC=C2C(C#N)=C(N)C(C#N)(C#N)C(Cc3ccccc3)C2C1 (stereo not given) | i | 20 | 1 | -45 | 3 | i | i | i | -0.79 | -15
O=C(Nc1ccncc1)c1ccc(Cl)c(S(=O)(=O)N2CCCCC2)c1 | i | 0 | 27 | 8 | 11 | 25* | i | i | -1 | -20
CCOC(=O)c1ccc(NC(=O)CSc2nc(SC)ns2)cc1 | i | -2 | -5 | 6 | 8 | 100* | 26%* | i | -1.1 | -18
CCCCn1c(SCc2ccc(C(=O)OC)o2)nc2cc(S(N)(=O)=O)ccc21 | i | -2 | -1 | 12 | 2 | 25* | 18%* | i | -1.1 | -13
CN(C)S(=O)(=O)c1ccc(N2CCCC2)c(C(=O)Nc2nc3c(ccc4ccccc43)s2)c1 | i | 7 | -19 | 12 | 0 | i | i | i | -1.4 | -11
CCCc1cc(=O)oc2cc(C)c(CN3CCCC3)c(O)c12 | i | 2 | -12 | 3 | 2 | i | i | i | -1.2 | -12
Cc1csc2c(N3CCN(C(=O)Nc4ccc(Cl)c(Cl)c4)CC3)ncnc12 | i | -1 | 16 | -8 | 10 | 25* | 29%* | i | -0.8 | -20
S=C(NCCc1ccc(Cl)cc1)Nc1ccc(Cl)cc1Cl | i | 0 | 49* | 19 | 2 | 25* | i | i | -0.97 | -12
COc1ccc(COC(=O)c2cccc(S(=O)(=O)N3CCCC3)c2)cc1F | i | 1 | -11 | 3 | 0 | i | · | · | · | ·
CCCCOc1ccccc1Cn1c(=O)oc2ccc(C)cc21 | i | 3 | -1 | 1 | 1 | 100* | i | i | -1.2 | -8
COc1ccccc1N1CCN(c2ncnc3c2oc2ccccc23)CC1 | i | -1 | 2 | 7 | 2 | 100* | i | i | -1 | -8
O=C(NNC1=C(C(=O)C(F)(F)F)CCC1)c1ccc(Br)cc1 | i | 17 | 25 | 45 | 6 | 100* | 16%* | i | -0.98 | -9
CC(=O)Nc1cccc(NC(=O)CN2c3cccc4cccc(c34)S2(=O)=O)c1 | i | 1 | -2 | 2 | 11 | · | · | · | · | ·
CC(=O)OC(C(=O)NCCN1CCOCC1)c1c(F)cccc1F (stereo not given) | i | 1 | 1 | -11 | 10 | i | · | · | · | ·
CSc1ccc(C(=O)C2CCCN(C(=O)CCc3c(C)nn(C)c3C)C2)cc1 (stereo not given) | i | 1 | -6 | -11 | 4 | 25* | i | i | -0.89 | -11
COCCn1c(-c2ccc(OC)cc2)cnc1N | i | -2 | -6 | 6 | 18 | i | · | · | · | ·
COc1cc(/C=N/NC(=O)c2ccc(-c3ccccc3)cc2)cc(OC)c1OC | i | -3 | 42 | 18 | 5 | i | · | · | · | ·
CC(=O)c1ccc(N2CCN(C(=S)Nc3ccccc3)CC2)cc1 | i | -1 | -2 | 4 | 18 | 100* | i | i | -0.99 | -6
Cc1cccc(OCc2ccc(C(=O)Nc3cc(C)on3)o2)c1 | i | 1 | 0 | -9 | 0 | i | · | · | · | ·

Assay outcomes deposited in PubChem by several laboratories.
